In brackets after ≈: the same amount, converted by molar mass. Some results are limits rather than exact numbers.

For one data set, the system named is Staphylococcus aureus. Description: Antibacterial activity against Staphylococcus aureus ATCC 29213 after 24 hrs in presence of 2% human albumin by broth microdilution method. The class given is functional. Conditions: ATCC 29213, 24 h. (Dilution methods test growth across graded concentrations, often in twofold steps.)
`CCNC(=O)Nc1cc(-c2nc(C(F)(F)F)cs2)c(-c2cc(-c3n[nH]c(=O)o3)cnc2N2C3CCC2CN(C)C3)cn1`: the MIC was under 0.06 µg/mL.

Another data set relates to Pseudomonas aeruginosa. Description: Antibacterial activity against Pseudomonas aeruginosa ARC4068 after 24 hrs by broth microdilution method. Conditions: ARC4068, 24 h. The class given is functional. Put shortly:
(§1)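 Broth microdilution per CLSI. Bacterial suspension adjusted to 1×10^6 CFU/mL in cation-adjusted Mueller–Hinton broth and mixed 1:1 with 2-fold serial compound dilutions. Plates incubated at 35 °C with shaking at 140 rpm for 24 h.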
`CCNC(=O)Nc1cc(-c2nc(C(F)(F)F)cs2)c(-c2cc(-c3n[nH]c(=O)o3)cnc2N2C3CCC2CN(C)C3)cn1` yielded an MIC of 8 µg/mL (≈ 13.3 µM).

A further data set deals with Pseudomonas aeruginosa. The data set can be described thus: Antibacterial activity against Pseudomonas aeruginosa ARC3506 after 24 hrs by broth microdilution method. The class given is functional. Conditions: ARC3506, 24 h. The method, boiled down: (§2)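 Broth microdilution per CLSI. Bacterial suspension adjusted to 1×10^6 CFU/mL in cation-adjusted Mueller–Hinton broth and mixed 1:1 with 2-fold serial compound dilutions. Final DMSO 2.5% v/v. Plates incubated at 35 °C with shaking at 140 rpm for 24 h.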
With `CCNC(=O)Nc1cc(-c2nc(C(F)(F)F)cs2)c(-c2cc(-c3n[nH]c(=O)o3)cnc2N2C3CCC2CN(C)C3)cn1`, the MIC is 4 µg/mL (≈ 6.65 µM).

Another data set deals with Staphylococcus aureus. Description: Antibacterial activity against methicillin-resistant Staphylococcus aureus FQ-R after 24 hrs by broth microdilution method. The class given is functional.
Details: not given
Put shortly:
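Broth microdilution per CLSI. Bacterial suspensions adjusted to 1×10^6 CFU/mL in cation-adjusted Mueller–Hinton broth, mixed 1:1 with 2-fold serial compound dilutions (final DMSO 2.5% v/v). Incubation 35 °C, 140 rpm, 24 h.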
Compound `CCNC(=O)Nc1cc(-c2nc(C(F)(F)F)cs2)c(-c2cc(-c3n[nH]c(=O)o3)cnc2N2C3CCC2CN(C)C3)cn1` showed an MIC of under 0.06 µg/mL.

For another data set, the system named is Pseudomonas aeruginosa. The data set can be described thus: Antibacterial activity against Pseudomonas aeruginosa ARC3612 after 24 hrs by broth microdilution method. It counts as functional. As to conditions: ARC3612, 24 h. The method, boiled down:
as §2
`CCNC(=O)Nc1cc(-c2nc(C(F)(F)F)cs2)c(-c2cc(-c3n[nH]c(=O)o3)cnc2N2C3CCC2CN(C)C3)cn1`: the MIC came to 8 µg/mL (≈ 13.3 µM).

For the next data set, the system named is Acinetobacter baumannii. Description: Antibacterial activity against Acinetobacter baumannii ARC3882 after 24 hrs by broth microdilution method. The class given is functional. As to conditions: ARC3882, 24 h. The method, boiled down:
as §2
Take `CCNC(=O)Nc1cc(-c2nc(C(F)(F)F)cs2)c(-c2cc(-c3n[nH]c(=O)o3)cnc2N2C3CCC2CN(C)C3)cn1`: the MIC amounted to 1 µg/mL (≈ 1.66 µM).

A further data set deals with Pseudomonas aeruginosa. Description: Antibacterial activity against Pseudomonas aeruginosa ARC4060 after 24 hrs by broth microdilution method. The class given is functional. As to conditions: ARC4060, 24 h. Put shortly: as §2
The compound `CCNC(=O)Nc1cc(-c2nc(C(F)(F)F)cs2)c(-c2cc(-c3n[nH]c(=O)o3)cnc2N2C3CCC2CN(C)C3)cn1` displayed an MIC of 8 µg/mL (≈ 13.3 µM).

The next data set relates to Pseudomonas aeruginosa. Description: Antibacterial activity against Pseudomonas aeruginosa ARC3916 after 24 hrs by broth microdilution method. It counts as functional. Conditions: ARC3916, 24 h. Put shortly:
as §2
Compound `CCNC(=O)Nc1cc(-c2nc(C(F)(F)F)cs2)c(-c2cc(-c3n[nH]c(=O)o3)cnc2N2C3CCC2CN(C)C3)cn1` returned an MIC of 4 µg/mL (≈ 6.65 µM).

The subject of the next data set is Acinetobacter baumannii. The data set can be described thus: Antibacterial activity against Acinetobacter baumannii ARC2781 after 24 hrs by broth microdilution method. The class given is functional. Conditions: ARC2781, 24 h. The method, boiled down: as §1
For `CCNC(=O)Nc1cc(-c2nc(C(F)(F)F)cs2)c(-c2cc(-c3n[nH]c(=O)o3)cnc2N2C3CCC2CN(C)C3)cn1`, the MIC was 0.25 µg/mL (≈ 0.416 µM).

The next data set has as its system Pseudomonas aeruginosa. Description: Antibacterial activity against Pseudomonas aeruginosa ARC3925 after 24 hrs by broth microdilution method. Conditions: ARC3925, 24 h. The class given is functional. The method, boiled down: as §1
`CCNC(=O)Nc1cc(-c2nc(C(F)(F)F)cs2)c(-c2cc(-c3n[nH]c(=O)o3)cnc2N2C3CCC2CN(C)C3)cn1` had an MIC of 8 µg/mL (≈ 13.3 µM).

The subject of another data set is Acinetobacter baumannii. The data set can be described thus: Antibacterial activity against Acinetobacter baumannii ARC3484 after 24 hrs by broth microdilution method. The class given is functional. Conditions: ARC3484, 24 h. The method, boiled down: as §1
Compound `CCNC(=O)Nc1cc(-c2nc(C(F)(F)F)cs2)c(-c2cc(-c3n[nH]c(=O)o3)cnc2N2C3CCC2CN(C)C3)cn1` registered an MIC of 2 µg/mL (≈ 3.32 µM).

A further data set has as its system Pseudomonas aeruginosa. The data set can be described thus: Antibacterial activity against Pseudomonas aeruginosa ARC3504 after 24 hrs by broth microdilution method. The class given is functional. As to conditions: ARC3504, 24 h. The method, boiled down:
as §2
Compound `CCNC(=O)Nc1cc(-c2nc(C(F)(F)F)cs2)c(-c2cc(-c3n[nH]c(=O)o3)cnc2N2C3CCC2CN(C)C3)cn1` gave an MIC of 8 µg/mL (≈ 13.3 µM).

System in a further data set: not listed separately
Description: Protein binding in human plasma. The class given is ADME, cell-free. Conditions: read-out: PPB (converted).
For `CCNC(=O)Nc1cc(-c2nc(C(F)(F)F)cs2)c(-c2cc(-c3n[nH]c(=O)o3)cnc2N2C3CCC2CN(C)C3)cn1`, the fraction unbound is 0.211.

For another data set, the system named is Haemophilus influenzae. The data set can be described thus: Antibacterial activity against Haemophilus influenzae ATCC 49247 after 24 hrs by broth microdilution method. The class given is functional. Conditions: ATCC 49247, 24 h. The method, boiled down: as §2
Take `CCNC(=O)Nc1cc(-c2nc(C(F)(F)F)cs2)c(-c2cc(-c3n[nH]c(=O)o3)cnc2N2C3CCC2CN(C)C3)cn1`: the MIC was under 0.06 µg/mL.

The test system of the next data set is Pseudomonas aeruginosa. Description: Antibacterial activity against Pseudomonas aeruginosa ARC3607 after 24 hrs by broth microdilution method. It counts as functional. Conditions: ARC3607, 24 h. Put shortly: as §2
Take `CCNC(=O)Nc1cc(-c2nc(C(F)(F)F)cs2)c(-c2cc(-c3n[nH]c(=O)o3)cnc2N2C3CCC2CN(C)C3)cn1`: the MIC was 16 µg/mL (≈ 26.6 µM).

The next data set has as its system Streptococcus pneumoniae. The data set can be described thus: Antibacterial activity against Streptococcus pneumoniae ATCC 49619 after 24 hrs by broth microdilution method. It counts as functional. As to conditions: ATCC 49619, 24 h. Put shortly:
as §2
On to `CCNC(=O)Nc1cc(-c2nc(C(F)(F)F)cs2)c(-c2cc(-c3n[nH]c(=O)o3)cnc2N2C3CCC2CN(C)C3)cn1`, for which the MIC is under 0.06 µg/mL.

The next data set deals with Acinetobacter baumannii. The data set can be described thus: Antibacterial activity against Acinetobacter baumannii ARC3659 after 24 hrs by broth microdilution method. The class given is functional. Conditions: ARC3659, 24 h. Put shortly:
as §2
Turning to `CCNC(=O)Nc1cc(-c2nc(C(F)(F)F)cs2)c(-c2cc(-c3n[nH]c(=O)o3)cnc2N2C3CCC2CN(C)C3)cn1`, the MIC came out at 1 µg/mL (≈ 1.66 µM).

The subject of the next data set is Acinetobacter baumannii. Description: Antibacterial activity against Acinetobacter baumannii ARC3495 after 24 hrs by broth microdilution method. It counts as functional. As to conditions: ARC3495, 24 h. Put shortly:
as §2
In turn, `CCNC(=O)Nc1cc(-c2nc(C(F)(F)F)cs2)c(-c2cc(-c3n[nH]c(=O)o3)cnc2N2C3CCC2CN(C)C3)cn1` registered an MIC of 0.5 µg/mL (≈ 0.831 µM).

Another data set deals with Streptococcus pyogenes. The data set can be described thus: Antibacterial activity against Streptococcus pyogenes ARC838 after 24 hrs by broth microdilution method. It counts as functional. Conditions: ARC838, 24 h. The method, boiled down: as §1
On to `CCNC(=O)Nc1cc(-c2nc(C(F)(F)F)cs2)c(-c2cc(-c3n[nH]c(=O)o3)cnc2N2C3CCC2CN(C)C3)cn1`, for which the MIC was under 0.06 µg/mL.

The subject of another data set is Pseudomonas aeruginosa. Description: Antibacterial activity against Pseudomonas aeruginosa ARC003 after 24 hrs by broth microdilution method. The class given is functional. As to conditions: ARC003, 24 h. The method, boiled down:
as §2
`CCNC(=O)Nc1cc(-c2nc(C(F)(F)F)cs2)c(-c2cc(-c3n[nH]c(=O)o3)cnc2N2C3CCC2CN(C)C3)cn1` registered an MIC of 2 µg/mL (≈ 3.32 µM).

A further data set has as its system Pseudomonas aeruginosa. Description: Antibacterial activity against Pseudomonas aeruginosa ARC3502 after 24 hrs by broth microdilution method. The class given is functional. As to conditions: ARC3502, 24 h. The method, boiled down:
as §1
In the case of `CCNC(=O)Nc1cc(-c2nc(C(F)(F)F)cs2)c(-c2cc(-c3n[nH]c(=O)o3)cnc2N2C3CCC2CN(C)C3)cn1`, the MIC stood at 8 µg/mL (≈ 13.3 µM).

A further data set deals with DNA topoisomerase 4 subunit B (Escherichia coli K-12, UniProt P20083). The data set can be described thus: Inhibition of Escherichia coli ParE.
Sequence of DNA topoisomerase 4 subunit B (P20083 whole entry): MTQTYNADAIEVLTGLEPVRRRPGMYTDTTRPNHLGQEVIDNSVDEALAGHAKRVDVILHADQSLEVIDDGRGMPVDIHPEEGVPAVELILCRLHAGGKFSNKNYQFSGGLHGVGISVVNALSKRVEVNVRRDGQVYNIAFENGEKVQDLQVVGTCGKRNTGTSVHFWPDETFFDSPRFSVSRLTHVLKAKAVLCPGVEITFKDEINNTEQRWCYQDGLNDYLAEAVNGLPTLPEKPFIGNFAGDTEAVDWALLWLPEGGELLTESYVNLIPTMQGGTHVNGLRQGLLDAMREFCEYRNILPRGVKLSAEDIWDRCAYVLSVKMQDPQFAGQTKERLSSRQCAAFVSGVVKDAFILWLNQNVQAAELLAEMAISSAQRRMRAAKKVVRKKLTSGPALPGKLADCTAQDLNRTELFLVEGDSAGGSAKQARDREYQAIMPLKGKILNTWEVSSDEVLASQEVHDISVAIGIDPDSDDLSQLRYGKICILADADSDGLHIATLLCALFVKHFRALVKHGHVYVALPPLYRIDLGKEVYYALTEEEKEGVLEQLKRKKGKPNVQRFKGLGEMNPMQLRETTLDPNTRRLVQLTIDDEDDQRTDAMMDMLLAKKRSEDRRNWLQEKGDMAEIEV
Details: not given
`CCNC(=O)Nc1cc(-c2nc(C(F)(F)F)cs2)c(-c2cc(-c3n[nH]c(=O)o3)cnc2N2C3CCC2CN(C)C3)cn1`: the IC50 came to 4 nM.

The term IC50 denotes the concentration needed to halve the response being measured.

These data come from ChEMBL document CHEMBL4270612, “Discovery of dual GyrB/ParE inhibitors active against Gram-negative bacteria” (Eur J Med Chem, 2018).
